Compounds with a hit are over-represented: about 3% of the library has one in this group of screens.
MC4R barr agon – human MC4R agonism via beta-arrestin; P32245; U2OS MC4R beta-arrestin complementation, luminescence; percent of melanotan II response, DMSO zero; activation, % at 8.9 µM; 360,000 compounds, 0.98% hits;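 active = activation above a per-plate cutoff, the mean activation of sample wells on that plate plus 3 SD, cut at about 8% in these data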
ABHD5-PLIN5 inh – blocks binding of human ABHD5 to perilipin-5 | inhibition, % at 4 µM | AID 602281 | Q00G26+Q8WTS1 | 360,000 compounds, 0.78% hits | Split G. princeps luciferase complementation, luminescence, 4 h;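 active = inhibition above the mean inhibition across every tested compound plus 3 SD, cut at about 22% in these data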;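 also: 0% = DMSO only wells and the 100% control is not disclosed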
Target sequence (Q00G26 whole entry, looked up): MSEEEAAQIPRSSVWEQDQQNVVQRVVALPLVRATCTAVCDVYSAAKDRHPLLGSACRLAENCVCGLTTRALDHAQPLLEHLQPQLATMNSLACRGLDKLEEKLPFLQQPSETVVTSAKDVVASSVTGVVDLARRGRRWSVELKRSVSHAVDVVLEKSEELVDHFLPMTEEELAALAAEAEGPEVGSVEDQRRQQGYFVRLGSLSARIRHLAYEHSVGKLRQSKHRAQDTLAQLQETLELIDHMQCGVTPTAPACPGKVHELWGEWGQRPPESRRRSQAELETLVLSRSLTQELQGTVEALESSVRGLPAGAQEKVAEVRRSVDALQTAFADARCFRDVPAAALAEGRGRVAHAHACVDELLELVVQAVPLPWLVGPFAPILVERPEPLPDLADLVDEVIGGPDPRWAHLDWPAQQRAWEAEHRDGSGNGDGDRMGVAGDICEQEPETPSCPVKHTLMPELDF
Target sequence (Q8WTS1 whole entry, looked up): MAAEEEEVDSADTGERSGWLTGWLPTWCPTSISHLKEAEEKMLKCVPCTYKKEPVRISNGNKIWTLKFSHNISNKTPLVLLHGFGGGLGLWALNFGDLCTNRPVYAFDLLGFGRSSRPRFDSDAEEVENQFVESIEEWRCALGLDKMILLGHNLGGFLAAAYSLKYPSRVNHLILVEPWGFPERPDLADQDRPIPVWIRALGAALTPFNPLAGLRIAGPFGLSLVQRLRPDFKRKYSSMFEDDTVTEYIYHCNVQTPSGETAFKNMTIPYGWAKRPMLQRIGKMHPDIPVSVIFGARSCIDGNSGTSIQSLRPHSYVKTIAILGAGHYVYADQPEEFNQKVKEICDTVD
PfG6PD inh – PfG6PD (Plasmodium falciparum) enzyme inhibition. PfGluPho enzyme, NADPH resazurin-diaphorase fluorescence. inhibition, % at 20 µM. 350,000 compounds, 0.78% hits;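 active = inhibition reaching at least a set limit at 20 µM in the primary screen, cut at about 59% in these data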;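 also: 0% = DMSO wells with substrate and 100% = DMSO wells lacking glucose-6-phosphate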
Beta2AR agonist – activates human beta-2 adrenergic receptor causing internalization | P07550 | Am2.2-beta2AR cells, FAP receptor internalization, flow cytometry | response, % (no concentration beside the values) | 340,000 compounds, 0.43% hits | AID 504454;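 active = response above a set limit, near 3 SD of response in nonfluorescent compounds, cut at about 42% in these data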
MC4R antagonist – human MC4R antagonism in cAMP assay; P32245; MC4R-expressing cells, MTII-stimulated cAMP, LANCE TR-FRET; inhibition, % at 6.5 µM; 360,000 compounds, 0.48% hits; AID 540295;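 active = inhibition above its plate's cutoff, the mean of tested wells on that plate plus 3 SD, cut at about 29% in these data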;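 also: 0% = Melanotan II alone and 100% = Melanotan II plus saturating MCL0020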
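material = U2OS cells stably expressing human melanocortin 4 receptor (MC4R) | also added = Melanotan II challenge | dosing = single nominal compound dose of 6.5 µM | detection = TR-FRET with Eu-cAMP and labeled anti-cAMP, 671 nm | replication = singlicate | timing = compound 30 min, challenge 1 h, detection 1 h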
ABHD5-PLIN5 conf – ABHD5-PLIN5 interaction inhibition, confirmed | shares compounds with ABHD5-PLIN5 inh | AID 651612 | biochemical ABHD5-PLIN5 interaction, luminescence | inhibition, % at 4 µM | 2,200 compounds, 67% hits; in the data active = inhibition above about 23%;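 also: 0% = DMSO vehicle wells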
HNF4 split-luc – counter-screen for ABHD5-PLIN5 inhibitors: HNF4 split-luciferase; shares compounds with ABHD5-PLIN5 inh; HNF4 dimerization, luminescence, biochemical; inhibition, % at 4 µM; 2,200 compounds, 77% hits;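 active = mean inhibition across replicate wells exceeding the computed hit threshold, cut at about 13% in these data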;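 also: light from luciferase halves that rejoin when HNF4 fusion proteins dimerize; 0% = DMSO only wells and the 100% control is not given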
Starred values were filed as active, the others as inactive; . = no result given.

SMILES | MC4R barr agon | ABHD5-PLIN5 inh | PfG6PD inh | Beta2AR agonist | MC4R antagonist | ABHD5-PLIN5 conf | HNF4 split-luc
NC(=O)N=Nc1c2[nH]c3ccccc3nc-2c2ccccc12 | 2 | 2 | 18 | 5 | -6 | . | .
Cc1ccc(OCCNc2cc(N3CCN(CCO)CC3)ccc2[N+](=O)[O-])cc1C | 0 | 31* | 22 | 5 | -2 | 5 | 14*
CC1=CC(=O)c2ccccc2C1=O | -1 | -6 | 21 | 23 | -2 | . | .
CCOC(=O)[C@]12CCC=C1N(Cc1ccc(Cl)cc1Cl)C(=O)[C@H](CC(=O)NCc1cccc(C(F)(F)F)c1)C2 | . | 25* | . | . | . | 21 | 1
CCC1(CC)NC(=O)N(CC(=O)OCC(=O)c2ccccc2OC)C1=O | 0 | 4 | -11 | 3 | 5 | . | .
COC(=O)[C@@]12CCCCN1[C@H](c1ccc(-c3ccc(F)cc3)cc1)[C@@H]1C(=O)N(C)C(=O)[C@@H]12 | 0 | -1 | 18 | 14 | 5 | . | .
O=C(OC1CCOC1=O)c1ccc(Cl)c(S(=O)(=O)N2CCOCC2)c1 (configuration not stated) | -2 | -13 | 14 | -10 | 11 | . | .
C=CCn1c(O)c(C2=c3ccccc3=NC2=O)c2ccccc21 | -1 | 90* | 7 | -2 | -15 | 85* | 107*
COc1ccccc1N1CCN(S(=O)(=O)c2ccc(NC(C)=O)cc2)CC1 | -2 | 4 | -6 | 42 | 0 | . | .
COc1cc(/C=C2\C(=O)ON=C2c2ccc(Cl)cc2)ccc1O | . | . | 0 | 26 | . | . | .
COC(=O)[C@@]1(Cc2ccc(OC)cc2)[C@@H]2C(=CC(=O)[C@H]2CC(=O)C(=O)N2CCCC2)CN1C(=O)c1ccccc1 | 0 | 33* | -13 | 17 | 2 | 63* | 49*
Nc1nnc(SCC(=O)Nc2cccc(S(=O)(=O)N3CCCCC3)c2)s1 | -1 | -5 | -14 | 5 | 1 | . | .
Cc1nnc(NC(=O)c2nc(S(=O)(=O)Cc3ccccc3C)ncc2Cl)s1 | 2 | 31* | -26 | 10 | 22 | 72* | 48*
N#Cc1ncc(Cc2ccccc2)nc1C#N | -2 | 30* | 16 | 13 | -1 | 46* | 21*
CC(=O)Nc1cccc(C(=O)/C=C/c2ccc(F)cc2)c1 | -2 | 68* | 14 | 54* | 2 | 88* | 80*
CC1(NC(=O)Cn2cc(C(F)(F)F)ccc2=O)CCS(=O)(=O)C1 (configuration not stated) | -3 | 1 | -13 | 8 | -2 | . | .
COc1cccc(CC2(CO)CCCN(Cc3ccc(-c4ccco4)cc3)C2)c1 (configuration not stated) | 0 | 24* | 18 | 8 | 12 | 22* | 32*
COc1ccc(-c2oc(=O)c3cc(OC)c(OC)cc3c2C#C[C@]2(O)CC[C@H]3[C@@H]4CCc5cc(OC)ccc5[C@H]4CC[C@@]32C)cc1 | 0 | -4 | 15 | -3 | -2 | . | .
COC(=O)c1cc(=O)n(Cc2ccco2)c(=Nc2ccc(F)cc2)s1 | 1 | 31* | 4 | 15 | 18 | 65* | 44*
CNC[C@@H]1Oc2ccc(NS(=O)(=O)c3ccc(Cl)cc3)cc2C(=O)N([C@H](C)CO)C[C@@H]1C | -1 | 25* | 33 | -10 | 4 | 19 | -4
CCOC(=O)NC(=O)CSc1nnc(C2CC2)n1Cc1ccco1 | -1 | 0 | 1 | 1 | -1 | . | .
COc1ccc(/C=C2/CCOC2=O)cc1 | 0 | 0 | -5 | 1 | 9 | . | .
OC(c1cccc(Cl)c1)c1nc(-c2ccoc2)cs1 (configuration not stated) | -1 | 27* | . | . | 6 | 47* | 43*
CCOC(=O)C(=NO)C1=CSC2=NNC(C)(C)N12 | -4 | -6 | 0 | . | -37 | . | .
COC(=O)C1Cc2c([nH]c3ccccc23)CN1C(C)=O (configuration not stated) | -3 | -6 | 6 | 17 | 2 | . | .
SMILES | MC4R barr agon | ABHD5-PLIN5 inh | PfG6PD inh | Beta2AR agonist | MC4R antagonist | ABHD5-PLIN5 conf | HNF4 split-luc
O=c1[nH]sc2ccccc12 | -3 | 65* | 65* | 3 | -2 | 66* | 109*
CC[n+]1ccc(/C=C/c2ccc(N(C)C)cc2)c2ccccc21 | -8 | 28* | 20 | -119 | -26 | 32* | 33*
CC1(C)CC(=O)C(C(C#Cc2ccccc2)C2=C(O)CC(C)(C)CC2=O)=C(O)C1 | -1 | 6 | 20 | 0 | 9 | . | .
COc1ccc(-c2cc(=O)n(CCC#N)[nH]2)cc1 | 3 | 26* | 6 | 3 | 7 | -11 | -15
CN(C)CCCN(C(=O)COc1ccc(Cl)cc1)c1nc2ccc(F)cc2s1 | 1 | 27* | -3 | 2 | 6 | 13 | 3
COc1cccc(/C=C/C(=O)c2ccc(NC3=NCCCS3)cc2)c1 | -2 | 45* | -2 | 15 | -18 | 74* | 63*
CCOc1cccc(CNc2ccc(O)cc2)c1OCc1ccccc1Cl | 3 | -30 | 56 | 5 | 7 | . | .
Cc1ccc(-c2cc(NC=O)c3ncc(-c4cccc(C(=O)N(C)C)c4)n3c2)cc1 | 4 | 2 | . | . | -13 | . | .
CNC(=O)c1cc2c(cn1)[nH]c1ccccc12 | 0 | 5 | 21 | -2 | 1 | . | .
COc1ccccc1C(C[N+](=O)[O-])c1c(N)n(C)c(=O)n(C)c1=O (configuration not stated) | 2 | 39* | -18 | 2 | -11 | 33* | 65*
Cc1ccc2nc(/C(C#N)=C\c3ccc(N4CCOCC4)o3)[nH]c2c1 | -2 | 24* | 25 | -93 | -2 | 31* | 44*
COc1ccccc1OCCSc1nc2ccccc2n1CC(=O)O | 0 | 9 | -6 | . | -1 | . | .
c1coc(-c2nc3ccccc3nc2-c2ccco2)c1 | -2 | 34* | 48 | 1 | -11 | 93* | 86*
Cc1sc2nc3c4ccccc4c(NCc4ccco4)nn3c(=O)c2c1C | -1 | 32* | 40 | -8 | 7 | 46* | 63*
O=C(N/N=C/c1cc(Br)cc([N+](=O)[O-])c1O)c1ccc(NC(=O)c2ccc(F)cc2)cc1 | -5 | 12 | -39 | 5 | 21 | . | .
Cc1ccc(C(=O)COC(=O)CNC(=O)CNC(=O)c2ccc(C)cc2)cc1 | 0 | 2 | -5 | 5 | 11 | . | .
Cc1[nH]n(-c2ccccc2)c(=O)c1/C=N/NC(=O)c1ccccc1F | -1 | -14 | -50 | 13 | 0 | . | .
